From ChEMBL document CHEMBL1129383, “Potent immunosuppressants, 2-alkyl-2-aminopropane-1,3-diols” (J Med Chem, 1996)

Legend:
[1] = Immunosuppressive activity on mouse allogenic MLR in vitro; assay type: functional
Summary of the method: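 Responders were BALB/c spleen cells (5 × 10⁵, H-2^d). Stimulators were an equal number of C57BL/6 spleen cells (H-2^b) treated with mitomycin C for 30 min at 37 °C. Co-culture in RPMI 1640 with 5 × 10⁻⁵ M 2-mercaptoethanol, 10% FCS and varied compound, 4 days at 37 °C, 5% CO₂. Proliferation read by MTT. IC50 is the mean of triplicates.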

[2] = test system: Rattus norvegicus; assay: Mean survival time of rats after skin allograft (intraperitoneal administration) at 1 mg/kg; assay type: functional
Summary of the method: (§1)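 LEW rat (male, 4 wk) dorsal skin grafted onto lateral thorax of F344 rats (male, 4 wk). Compounds in 20% (hydroxypropyl)-β-cyclodextrin given ip daily for 10 days from transplant day. Grafts inspected daily until rejection (>90% necrosis of graft epithelium); mean survival time in days ± SD, n = 4–5, Mann-Whitney U test. "Toxic" means animals died.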

[3] = test system: Rattus norvegicus; assay: Mean survival time of rats after skin allograft (intraperitoneal administration) at 3 mg/kg; assay type: functional; summary of the method: as §1
[4] = test system: Rattus norvegicus; assay: Mean survival time of rats after skin allograft (intraperitoneal administration) at 10 mg/kg; assay type: functional; summary of the method: as §1
[5] = test system: Rattus norvegicus; assay: Mean survival time of rats after skin allograft (intraperitoneal administration) at 20 mg/kg; assay type: functional; summary of the method: as §1
[6] = test system: Rattus norvegicus; assay: Mean survival time of rats after skin allograft (intraperitoneal administration) at 30 mg/kg; toxic - animals died; assay type: ADME, organism-based; parameters: dose 30 mg/kg, route intraperitoneal; details: in vivo, ip; summary of the method: as §1
[7] = test system: Rattus norvegicus; assay: Mean survival time of rats after skin allograft (intraperitoneal administration) at 1 mg/kg; toxic - animals died; assay type: ADME, organism-based; parameters: dose 1 mg/kg, route intraperitoneal; details: in vivo, ip; summary of the method: as §1
[8] = test system: Rattus norvegicus; assay: Mean survival time of rats after skin allograft (oral administration) at 0.1 mg/kg; assay type: functional
Summary of the method: as §1, with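 “5% (hydroxypropyl)methylcellulose” for “20% (hydroxypropyl)-β-cyclodextrin”, “orally,” for “ip”, “SD.” for “SD, n = 4–5, Mann-Whitney U test.”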

[9] = test system: Rattus norvegicus; assay: Mean survival time of rats after skin allograft (oral administration) at 0.3 mg/kg; assay type: functional
Summary of the method: as §1, with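 “5% (hydroxypropyl)methylcellulose” for “20% (hydroxypropyl)-β-cyclodextrin”, “orally,” for “ip”, “SD.” for “SD, n = 4–5, Mann-Whitney U test.”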

[10] = test system: Rattus norvegicus; assay: Mean survival time of rats after skin allograft (oral administration) at 30 mg/kg; toxic - animals died; assay type: ADME, organism-based; parameters: dose 30 mg/kg, route oral; details: in vivo
Summary of the method: as §1, with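 “5% (hydroxypropyl)methylcellulose” for “20% (hydroxypropyl)-β-cyclodextrin”, “orally,” for “ip”, “SD.” for “SD, n = 4–5, Mann-Whitney U test.”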

[11] = test system: Rattus norvegicus; assay: Mean survival time of rats after skin allograft (oral administration) at 1 mg/kg; assay type: functional
Summary of the method: as §1, with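 “5% (hydroxypropyl)methylcellulose” for “20% (hydroxypropyl)-β-cyclodextrin”, “orally,” for “ip”, “SD.” for “SD, n = 4–5, Mann-Whitney U test.”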

[12] = test system: Rattus norvegicus; assay: Mean survival time of rats after skin allograft (intraperitoneal administration) at 10 mg/kg; toxic - animals died; assay type: ADME, organism-based; parameters: dose 10 mg/kg, route intraperitoneal; details: in vivo, ip; summary of the method: as §1
[13] = test system: Rattus norvegicus; assay: Mean survival time of rats after skin allograft (oral administration) at 10 mg/kg; assay type: functional
Summary of the method: as §1, with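 “5% (hydroxypropyl)methylcellulose” for “20% (hydroxypropyl)-β-cyclodextrin”, “orally,” for “ip”, “SD.” for “SD, n = 4–5, Mann-Whitney U test.”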

[14] = test system: Rattus norvegicus; assay: Mean survival time of rats after skin allograft (oral administration) at 3 mg/kg; assay type: functional
Summary of the method: as §1, with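 “5% (hydroxypropyl)methylcellulose” for “20% (hydroxypropyl)-β-cyclodextrin”, “orally,” for “ip”, “SD.” for “SD, n = 4–5, Mann-Whitney U test.”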

[15] = test system: Rattus norvegicus; assay: Mean survival time of rats after skin allograft (intraperitoneal administration) at 0.1 mg/kg; assay type: functional; summary of the method: as §1
[16] = test system: Rattus norvegicus; assay: Mean survival time of rats after skin allograft (oral administration) at 100 mg/kg; toxic - animals died; assay type: ADME, organism-based; parameters: dose 100 mg/kg, route oral; details: in vivo
Summary of the method: as §1, with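 “5% (hydroxypropyl)methylcellulose” for “20% (hydroxypropyl)-β-cyclodextrin”, “orally,” for “ip”, “SD.” for “SD, n = 4–5, Mann-Whitney U test.”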

[17] = test system: Rattus norvegicus; assay: Mean survival time of rats after skin allograft (intraperitoneal administration) at 0.3 mg/kg; assay type: functional; summary of the method: as §1
[18] = species: Mus musculus; assay: Effect of compound on IL-2 production from alloantigen-stimulated mouse spleen cells; assay type: functional, cell-based
Summary of the method: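 BALB/c spleen cells at 5×10^6 cells/mL co-cultured with an equal number of mitomycin C-pretreated C57BL/6 spleen cells, with or without test compound, in RPMI 1640 with 5×10^-5 M 2-mercaptoethanol and 10% FCS; 48 h at 37 °C. Supernatant IL-2 activity measured by IL-2-dependent CTLL-2 proliferation, given in units/mL.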

[19] = test system: Rattus norvegicus; assay: Mean survival time of rats after skin allograft (oral administration) at 30 mg/kg; assay type: functional
Summary of the method: as §1, with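 “5% (hydroxypropyl)methylcellulose” for “20% (hydroxypropyl)-β-cyclodextrin”, “orally,” for “ip”, “SD.” for “SD, n = 4–5, Mann-Whitney U test.”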

[20] = test system: Rattus norvegicus; assay: Mean survival time of rats after skin allograft (intraperitoneal administration) at 20 mg/kg; toxic - animals died; assay type: ADME, organism-based; parameters: dose 20 mg/kg, route intraperitoneal; details: in vivo, ip; summary of the method: as §1
[21] = test system: Rattus norvegicus; assay: Mean survival time of rats after skin allograft (intraperitoneal administration) at 30 mg/kg; assay type: functional; summary of the method: as §1
[22] = test system: Rattus norvegicus; assay: Mean survival time of rats after skin allograft (intraperitoneal administration) at 100 mg/kg; toxic - animals died; assay type: ADME, organism-based; parameters: dose 100 mg/kg, route intraperitoneal; details: in vivo, ip; summary of the method: as §1

CCCCCCCCCCCCC/C=C/C[C@H]1OC(=O)[C@](N)(CO)[C@@H]1O
IC50 [1]: 3.6 nM

CCCCCCCCCCCCCCCC[C@@H](O)[C@H](O)C(N)(CO)CO
MST [2]: 8.2 days
MST [3]: 9.2 days
MST [4]: 11.8 days
IC50 [1]: 320 nM
MST [5]: 15 days
MST [6]: Toxic

CCCCCCC(=O)CCCCCC/C=C/C[C@@H](O)[C@H](O)[C@@](N)(CO)C(=O)O [MYRIOCIN]
IC50 [1]: 3 nM
MST [7]: Toxic

CCCCCCCCCCCCCCCC(N)(CO)CO
MST [8]: 18.8 days
IC50 [1]: 2.9 nM
MST [9]: 28.5 days
MST [10]: Toxic
MST [11]: 35.5 days
MST [12]: Toxic
MST [13]: 8.3 days
MST [14]: 47 days

CCCCCCC(O)CCCCCC/C=C/C[C@@H](O)[C@H](O)C(N)(CO)CO (stereo partly specified)
MST [2]: 8.2 days
MST [3]: 9.2 days
MST [4]: 11.8 days
IC50 [1]: 4.7 nM
MST [5]: 13.4 days
MST [6]: Toxic

CCCCCCCCCCCCCCC(N)(CO)CO
MST [2]: 39 days
MST [15]: 11.2 days
MST [16]: Toxic
MST [3]: 44.4 days
MST [17]: 23.1 days
IC50 [18]: > 1000 nM
MST [8]: 10.3 days
IC50 [1]: 5.9 nM
MST [9]: 13.6 days
MST [11]: 24.4 days
MST [12]: Toxic
MST [19]: 52.2 days
MST [13]: 46.4 days
MST [14]: 36.4 days

CCCCCCCCCCC(N)(CO)CO
IC50 [1]: 440 nM

CCCCCCCCCCCCC/C=C/C[C@H]1OC(=O)[C@](N)(CO)[C@H]1O
IC50 [1]: 10 nM

CCCCCCCCCCCCCCCCCCCCCCC(N)(CO)CO
IC50 [1]: 1600 nM

CCCCCCCCCCCCCCCCCCCCC(N)(CO)CO
IC50 [1]: 190 nM

CCCCCCCCCCCCCCCCC(N)(CO)CO
MST [20]: Toxic
MST [2]: 38.5 days
MST [15]: 10.5 days
MST [3]: 41.8 days
MST [17]: 14.3 days
IC50 [1]: 10 nM

CCCCCCCCCCCCCC(N)(CO)CO
IC50 [1]: 12 nM

CCCCCCC(O)CCCCCC/C=C/C[C@@H](O)[C@H](O)[C@@](N)(CO)C(=O)O (stereo partly specified)
MST [15]: 7.6 days
MST [17]: 9.6 days
IC50 [1]: 6.3 nM
MST [7]: Toxic

CCCCCCCCCCCCC(N)(CO)CO
IC50 [1]: 270 nM

CCCCCCCCCCCCC/C=C/C[C@@H](O)[C@H](O)C(N)(CO)CO
MST [2]: 8.2 days
MST [3]: 9.8 days
MST [4]: 14 days
IC50 [1]: 56 nM
MST [5]: 16.6 days
MST [6]: Toxic

CCCCCCC(O)CCCCCCCCC[C@@H](O)[C@H](O)C(N)(CO)CO (stereo partly specified)
MST [2]: 9.2 days
MST [21]: 12.5 days
MST [3]: 11 days
MST [4]: 12.2 days
MST [22]: Toxic
IC50 [1]: 1630 nM

CCCCCCCCC(N)(CO)CO
IC50 [1]: 3700 nM

CCCCCCCCCCCCCCCCCCC(N)(CO)CO
MST [2]: 14.8 days
MST [3]: 17.6 days
MST [17]: 11.2 days
IC50 [1]: 12 nM
MST [12]: Toxic

C/C=C/C[C@@H](C)[C@@H](O)[C@H]1C(=O)N[C@@H](CC)C(=O)N(C)CC(=O)N(C)[C@@H](CC(C)C)C(=O)N[C@@H](C(C)C)C(=O)N(C)[C@@H](CC(C)C)C(=O)N[C@@H](C)C(=O)N[C@H](C)C(=O)N(C)[C@@H](CC(C)C)C(=O)N(C)[C@@H](CC(C)C)C(=O)N(C)[C@@H](C(C)C)C(=O)N1C [CYCLOSPORINE]
MST [2]: 7.6 days
MST [21]: 19.4 days
MST [11]: 8.5 days
MST [19]: 20.5 days
MST [13]: 13.5 days
MST [14]: 10.3 days

CCCCCCCCCCCCC/C=C/C[C@@H](O)[C@H](O)[C@@](N)(CO)C(=O)O
MST [15]: 9 days
MST [17]: 10.6 days
IC50 [1]: 1.2 nM
MST [7]: Toxic
